Measured values published in publication PMC12334575 (Nature Communications, 2025).

Assays:
Assay type in all cases: cell-based, Candida auris
C. auris CBS10913 = assay: Intracellular drug accumulation assay; conditions: C. auris CBS10913, 20 µM, 10 min, 30 °C, PBS, silicone oil centrifugation, LC-MS
How it was run: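 Yeast subcultured in SDB at 30 °C with shaking to mid-log (OD530 ≈ 0.6), washed twice in PBS and resuspended in PBS. Equilibrated 5 min at 30 °C, then test compound added to 20 µM final for 10 min. Cells spun at 13,000×g through pre-cooled silicone oil; intracellular compound quantified by LC-MS. Biological triplicates.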

C. auris CBS12775 = assay: Checkerboard assay coniotin A with caspofungin; conditions: refractory C. auris, checkerboard (Fig. 4a)
C. auris CBS 10913 = assay: High-throughput screening of crude extracts and PFL fractions; conditions: identified in active fractions of WAC11175, result in words
How it was run: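 Primary screen: C. auris CBS 10913 colonies grown on YPD agar at 30 °C for 48 h, then suspended in RPMI 1640. 1 µL crude extract or fraction added to 49 µL culture in 384-well format, in duplicate. […] OD530 read after 48 h; hits defined as ≥75% growth inhibition versus untreated. For follow-up, producer strains were regrown on Bennett's agar at 30 °C for 7 days, extracts fractionated on C18, and DMSO-dissolved fractions retested in broth microdilution.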

Molecule | Intracellular accumulation (C. auris CBS10913) | MIC of caspofungin in the presence of coniotin A (C. auris CBS12775) [µg/mL] | Activity against C. auris (C. auris CBS 10913)
CC[C@H](C)C[C@H](C)CCCCCCCCC(=O)N[C@H]1C[C@@H](O)[C@@H](NCCN)NC(=O)[C@@H]2[C@@H](O)CCN2C(=O)[C@H]([C@H](O)CCN)NC(=O)[C@H]([C@H](O)[C@@H](O)c2ccc(O)cc2)NC(=O)[C@@H]2C[C@@H](O)CN2C(=O)[C@H]([C@@H](C)O)NC1=O [Caspofungin] | measurable accumulation | 2 | –
enniatin A1 | – | – | significant activity
enniatin B1 | – | – | significant activity
